Assay results as given in publication PMC5062748 (Drug development research, 2016).

Biological target: T1, HNE (Homo sapiens, UniProt P08246)
T1 sequence (P08246 30-247 limits assumed): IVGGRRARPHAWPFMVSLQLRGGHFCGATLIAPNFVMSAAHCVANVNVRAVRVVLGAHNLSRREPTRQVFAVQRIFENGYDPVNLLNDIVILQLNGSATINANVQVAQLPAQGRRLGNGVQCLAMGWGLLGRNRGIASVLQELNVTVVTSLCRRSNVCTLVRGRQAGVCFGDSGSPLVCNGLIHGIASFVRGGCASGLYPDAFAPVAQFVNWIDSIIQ
Test: HNE inhibition assay
Type: biochemical
Details: for HNE inhibitory activity (in words): highest tested concentration 50 µM
Procedure, shortened: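 Human neutrophil elastase (20 mU/mL) in 200 mM Tris–HCl pH 7.5, 0.01% BSA, 0.05% Tween-20, with test compound at varied concentrations (DMSO final 1%, top 50 µM). Reaction started with 25 µM substrate. Fluorescence (ex 355/em 460 nm) read every 30 s for 10 min at 25 °C. IC50 from % inhibition vs log concentration (≥6 points). Mean ± SD of three independent experiments.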

Compound | HNE inhibitory activity (in words) | IC50 [µM]
CCOC(=O)c1cn(-c2cccc(C)c2)c2ccccc12 [2a, Ethyl 1-(m-tolyl)-1H-indole-3-carboxylate] | lack of activity | –
CCOC(=O)c1cn(C(=O)c2cccc(C)c2)c2ccccc12 [2c, Ethyl 1-(3-methylbenzoyl)-1H-indole-3-carboxylate] | inactive | –
CCOC(=O)c1cn(C(=O)c2ccc(Cl)cc2)c2ccccc12 [2e, Ethyl 1-(4-chlorobenzoyl)-1H-indole-3-carboxylate] | – | 3.8 ± 0.4
CCOC(=O)c1cn(C(=O)c2cccc(Cl)c2)c2ccccc12 [2f, Ethyl 1-(3-chlorobenzoyl)-1H-indole-3-carboxylate] | inactive | –
CCOC(=O)c1cn(C(=O)c2ccc(F)cc2)c2ccccc12 [2g, Ethyl 1-(4-fluorobenzoyl)-1H-indole-3-carboxylate] | – | 12.2 ± 2.3
Cc1ccc(C(=O)n2cc(C(=O)Nc3ccccc3)c3ccccc32)cc1 [5c, 1-(4-methylbenzoyl)-N-phenyl-1H-indole-3-carboxamide] | – | 45.3 ± 6.7
Cc1ccc(S(=O)(=O)n2cc(C(=O)Nc3ccccc3)c3ccccc32)cc1 [5f, N-phenyl-1-tosyl-1H-indole-3-carboxamide] | lack of activity | –
CCOC(=O)c1cn(C(=O)c2cccc(C)c2)c2ccc(Br)cc12 [7a, Ethyl 5-bromo-1-(3-methylbenzoyl)-1H-indole-3-carboxylate] | – | 21.6 ± 3.3
CCOC(=O)c1cn(C(=O)c2cccc(C)c2)c2cc(Br)ccc12 [7b, Ethyl 6-bromo-1-(3-methylbenzoyl)-1H-indole-3-carboxylate] | no activity | –
CCOC(=O)c1cn(C(=O)c2ccc(C)cc2)c2cc(Br)ccc12 [7c, Ethyl 6-bromo-1-(4-methylbenzoyl)-1H-indole-3-carboxylate] | – | 10.5 ± 1.7
CCOC(=O)c1cn(C(=O)c2cccc(C)c2)c2ccc([N+](=O)[O-])cc12 [7d, Ethyl 1-(3-methylbenzoyl)-5-nitro-1H-indole-3-carboxylate] | – | 2.4 ± 0.4
CCOC(=O)c1cn(C(=O)c2ccc(C)cc2)c2ccc([N+](=O)[O-])cc12 [7e, Ethyl 1-(4-methylbenzoyl)-5-nitro-1H-indole-3-carboxylate] | – | 13.2 ± 1.8
CCOC(=O)c1cn(C(=O)c2ccc(C)cc2)c2ccc(N)cc12 [compound 8, Ethyl 5-amino-1-(4-methylbenzoyl)-1H-indole-3-carboxylate] | no activity | –
CCOC(=O)c1cn(C(=O)c2ccc(C)cc2)c2ccc(NC(C)=O)cc12 [compound 9, Ethyl 5-acetamido-1-(4-methylbenzoyl)-1H-indole-3-carboxylate] | no activity | –
